Source: ChEMBL document CHEMBL1921681, “Difluoromethylbenzoxazole pyrimidine thioether derivatives: a novel class of potent non-nucleoside HIV-1 reverse transcriptase inhibitors” (J Med Chem, 2011)
Converted amounts (≈) assume the structure as drawn.

Experiments:
[1] = tested on: Human immunodeficiency virus 1; assay: Antiviral activity against Human immunodeficiency virus 1 HXB2 harboring reverse transcriptase K103N and Y181C mutant infected in human MT4 cells stably transformed with HIV1 LTR-EGFP after 3 days by fluorescence microscopic analysis; format: functional, organism-based; conditions: Human immunodeficiency virus 1, HXB2, MT4, 72 h
[2] = Cytotoxicity against mock infected human MT4 cells after 3 days by EGFP fluorescence microscopic analysis; format: cell-based
Method in brief: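 Mock-infected MT4 cells stably carrying a CMV-EGFP reporter, seeded at 150 000 cells/mL and cultured with or without serial compound concentrations. MT4 cells kept in RPMI 1640 with 10% heat-inactivated FCS, 2 mM L-glutamine, 0.1% NaHCO3, gentamicin and G418, at 37 °C under 5% CO2. After 3 days, proliferation was read as EGFP fluorescence, giving CC50.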

[3] = Selectivity ratio of CC50 for mock-infected human MT4 cells to EC50 for Human immunodeficiency virus 1 3B infected in human MT4 cells; format: ADME, cell-based; conditions: read-out: Ratio CC50/EC50
Method in brief: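 Ratio of two values run in parallel. CC50 came from mock-infected CMV-EGFP MT4 cells (150 000 cells/mL, 3 days, EGFP fluorescence). EC50 came from MT4-LTR-EGFP cells (150 000 cells/mL) infected with HIV-1 IIIB at MOI 0.01 with or without inhibitor, with replication read as EGFP fluorescence after 3 days. SI = CC50/EC50.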

[4] = tested on: Human immunodeficiency virus 1; assay: Antiviral activity against Human immunodeficiency virus 1 3B infected in human MT4 cells stably transformed with HIV1 LTR-EGFP after 3 days by fluorescence microscopic analysis; format: functional, organism-based; conditions: MT4, 72 h
Method in brief: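 MT4 cells carrying an HIV LTR-EGFP reporter (150 000 cells/mL) infected with HIV-1 IIIB at MOI 0.01, with or without graded inhibitor concentrations. After 3 days, replication read as EGFP fluorescence and expressed as EC50. Cell line maintained in RPMI 1640 with 10% heat-inactivated FCS, 2 mM L-glutamine, gentamicin, G418, at 37 °C, 5% CO2.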

[5] = tested on: Human immunodeficiency virus 1; assay: Selectivity ratio of EC50 for Human immunodeficiency virus 1 HXB2 harboring reverse transcriptase K103N and Y181C mutant infected in human MT4 cells to EC50 for Human immunodeficiency virus 1 3B infected in human MT4 cells; format: functional
[6] = Dissociation constant, pKa of the compound; format: physicochemical
[7] = Aqueous solubility of the compound; format: physicochemical; conditions: buffer
[8] = Lipophilicity, log D of the compound; format: physicochemical; conditions: octanol/water
[9] = Apparent permeability of the compound across human Caco2 cells; format: ADME, cell-based; conditions: Caco-2
[10] = Metabolic stability of the compound in human liver microsomes after 15 mins; format: ADME, Microsome; conditions: read-out: Stability
Cytochrome P450 3A4 = Cytochrome P450 3A4 (Homo sapiens, UniProt P08684); assay: Inhibition of CYP3A4; format: ADME
Cytochrome P450 2C9 = Cytochrome P450 2C9 (Homo sapiens, UniProt P11712); assay: Inhibition of CYP2C9; format: ADME
Cytochrome P450 2D6 = Cytochrome P450 2D6 (Homo sapiens, UniProt P10635); assay: Inhibition of CYP2D6; format: ADME
Sequence of Cytochrome P450 2D6 (P10635 whole entry): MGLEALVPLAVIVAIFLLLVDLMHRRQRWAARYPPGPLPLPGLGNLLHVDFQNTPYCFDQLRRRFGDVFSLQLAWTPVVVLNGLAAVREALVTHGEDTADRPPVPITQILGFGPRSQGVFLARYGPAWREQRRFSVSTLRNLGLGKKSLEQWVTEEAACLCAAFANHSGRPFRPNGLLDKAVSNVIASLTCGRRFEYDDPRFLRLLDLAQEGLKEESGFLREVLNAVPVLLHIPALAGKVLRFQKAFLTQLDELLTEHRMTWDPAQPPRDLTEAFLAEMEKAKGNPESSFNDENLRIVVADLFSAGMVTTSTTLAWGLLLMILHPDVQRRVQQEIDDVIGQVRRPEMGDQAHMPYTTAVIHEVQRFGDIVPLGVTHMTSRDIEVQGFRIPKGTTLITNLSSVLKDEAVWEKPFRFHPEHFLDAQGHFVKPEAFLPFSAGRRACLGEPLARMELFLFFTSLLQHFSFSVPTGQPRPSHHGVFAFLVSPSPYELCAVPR

Sequence of Cytochrome P450 3A4 (P08684 whole entry): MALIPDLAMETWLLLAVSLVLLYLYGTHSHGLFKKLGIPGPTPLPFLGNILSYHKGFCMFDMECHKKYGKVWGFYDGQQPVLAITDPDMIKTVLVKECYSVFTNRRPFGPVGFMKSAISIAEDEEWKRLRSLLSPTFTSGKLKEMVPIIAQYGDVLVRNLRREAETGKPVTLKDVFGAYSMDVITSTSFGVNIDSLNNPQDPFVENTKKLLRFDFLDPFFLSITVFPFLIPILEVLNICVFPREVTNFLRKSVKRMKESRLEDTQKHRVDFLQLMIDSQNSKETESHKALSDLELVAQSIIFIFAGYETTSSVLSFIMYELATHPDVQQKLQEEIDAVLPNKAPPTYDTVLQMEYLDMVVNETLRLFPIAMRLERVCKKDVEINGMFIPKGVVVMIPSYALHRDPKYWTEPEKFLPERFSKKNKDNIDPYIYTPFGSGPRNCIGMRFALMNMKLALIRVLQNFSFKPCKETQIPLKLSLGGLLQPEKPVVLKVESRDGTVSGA
Sequence of Cytochrome P450 2C9 (P11712 whole entry): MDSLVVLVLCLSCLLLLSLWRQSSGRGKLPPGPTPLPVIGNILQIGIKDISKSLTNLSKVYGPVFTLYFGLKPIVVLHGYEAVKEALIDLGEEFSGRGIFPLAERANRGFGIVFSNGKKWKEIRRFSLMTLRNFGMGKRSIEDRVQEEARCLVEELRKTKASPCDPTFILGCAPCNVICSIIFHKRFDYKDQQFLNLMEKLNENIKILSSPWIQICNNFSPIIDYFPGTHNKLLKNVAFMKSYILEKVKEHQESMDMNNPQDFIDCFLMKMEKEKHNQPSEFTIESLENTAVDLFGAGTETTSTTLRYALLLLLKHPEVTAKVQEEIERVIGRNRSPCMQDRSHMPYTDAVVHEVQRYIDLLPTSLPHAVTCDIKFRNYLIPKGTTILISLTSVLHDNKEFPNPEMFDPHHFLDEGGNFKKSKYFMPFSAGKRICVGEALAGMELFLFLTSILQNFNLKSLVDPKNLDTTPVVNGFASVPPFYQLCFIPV

| Compound | EC50 [1] | CC50 at 72 h [2] | selectivity ratio [3] | EC50 [4] | further results |
| --- | --- | --- | --- | --- | --- |
| Cc1cccc2oc(C(F)(F)Sc3nccc(N)n3)nc12 | > 20 µM | 20 µM | 24 | 0.83 µM |  |
| Cc1ccnc(SC(F)(F)c2nc3cccc(C)c3o2)n1 | 55.4 µM | > 98.4 µM | > 490 | 0.2 µM |  |
| Nc1ccnc(SC(F)(F)c2nc3ccccc3o2)n1 | > 33 µM | 33.5 µM | 129 | 0.26 µM |  |
| CC(C)c1ccnc(SC(F)(F)c2nc3ccccc3o2)n1 | > 98.4 µM | > 98.4 µM | > 774 | 0.13 µM |  |
| Cc1ccnc(S(=O)(=O)C(F)(F)c2nc3ccccc3o2)n1 | > 61 µM | 61 µM | 8 | 7.9 µM |  |
| Cc1ccnc(SC(F)(F)c2nc3c(Cl)cccc3o2)n1 | 79 µM | > 98.4 µM | > 1000 | 0.098 µM | Ratio EC50 [5]: 30 |
| CC(=O)Nc1ccnc(SC(F)(F)c2nc3ccccc3o2)n1 | > 98.4 µM | > 98.4 µM | > 2.3 | 43.3 µM |  |
| CCc1ccnc(SC(F)(F)c2nc3ccccc3o2)n1 | 57 µM | > 98 µM | > 15000 | 0.0064 µM |  |
| FC(F)(Sc1nccc(C2CC2)n1)c1nc2ccccc2o1 | 67.9 µM | 77.5 µM | 484 | 0.16 µM |  |
| FC(F)(Sc1ncccn1)c1nc2ccccc2o1 |  |  |  | 3.14 µM |  |
| COCc1ccnc(SC(F)(F)c2nc3ccccc3o2)n1 | > 98.4 µM | > 98.4 µM | > 142 | 0.66 µM |  |
| Cc1ccnc(SC(F)(F)c2nc3cccc(Cl)c3o2)n1 | 60 µM | > 98.4 µM | > 700 | 0.14 µM | Ratio EC50 [5]: 30 |
| Cc1cc(C)nc(SC(F)(F)c2nc3ccccc3o2)n1 | 77.2 µM | > 98.4 µM | > 100 | 0.95 µM | pKa [6]: 1.3 |
| Cc1ccnc(SC(F)(F)c2nc3c(C)cccc3o2)n1 | > 98.4 µM | > 98.4 µM | > 570 | 0.17 µM |  |
| Nc1ccnc(SC(F)(F)c2nc3c(Cl)cccc3o2)n1 | > 28 µM | 28.8 µM | < 1 | > 28 µM | Ratio EC50 [5]: 30 |
| Cc1ccnc(SC(F)(F)c2nc3ccccc3o2)n1 | 67 µM | > 100 µM | > 800 | 0.11 µM | solubility [7]: 200 µM (≈ 58.7 µg/mL); logD [8]: 3.9; pKa [6]: 3.6; Papp [9]: 34.6 ×10⁻⁶ cm/s; remaining at 0.25 h [10]: 90%; inhibition (INH) (Cytochrome P450 3A4): < 30%; inhibition (INH) (Cytochrome P450 2C9): < 30%; inhibition (INH) (Cytochrome P450 2D6): < 30% |
| c1cnc(SCc2nc3ccccc3o2)nc1 |  |  |  | 35.3 µM |  |
